The subject of experiment [1] is A549. Briefly: in vitro anticancer activity against cultured A549 human tumor(lung) cell line. The format is functional, cell-based. In short, it runs like this:
(§1)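 Human tumour cell lines grown in RPMI-1640 with 25 mM HEPES, 2% NaHCO3, 10% fetal bovine serum and 100 μg/mL kanamycin at 37 °C under 5% CO2. Cells had 3 days of continuous compound exposure in 96-well plates. Fixed with 10% TCA and stained with 0.4% sulforhodamine B; dye dissolved in 20 mM Tris pH 8.0 and read at 562 nm. Treatments run in duplicate. IC50 interpolated from fitted dose-response curves.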

Experiment [2] deals with KB. Briefly: in vitro anticancer activity against cultured KB(epidermoid) human tumor cell line. The format is functional, cell-based. In short, it runs like this:
as §1

Experiment [3] deals with U-87 MG. Briefly: in vitro anticancer activity against cultured U87MG (glioblastoma) human tumor cell line. The format is functional, cell-based, U-87MG ATCC. Summed up:
as §1

In the next experiment the test system is HCT-8. As to the kind of experiment: in vitro inhibition of tumor cell growth in cultured HCT-8 human tumor cell line. The format is functional, cell-based. Summed up:
as §1

Another experiment concerns MCF7. Briefly: in vitro inhibition of tumor cell growth in cultured MCF-7 human tumor cell line. The format is functional, cell-based. Summed up:
as §1

A further experiment relates to PC-3. As to the kind of experiment: in vitro inhibition of tumor cell growth in cultured PC-3 human tumor cell line. The format is functional, cell-based. Summed up: as §1
A further experiment deals with HepG2. As to the kind of experiment: in vitro inhibition of tumor cell growth in cultured HepG2 human tumor cell line. The format is functional, cell-based. In short, it runs like this:
as §1

Experiment [4] in a line: Mean IC50 for all seven tumor cell lines was determined. The format is functional. Summed up:
as §1

Experiment [5] has as its system A549. As to the kind of experiment: in vitro inhibition of tumor cell growth in cultured A549 human tumor cell line. The format is functional, cell-based. In short, it runs like this: as §1
In experiment [6] the test system is KB. Briefly: in vitro inhibition of tumor cell growth in cultured KB human tumor cell line. The format is functional, cell-based. In short, it runs like this: as §1
Experiment [7] has as its system U-87 MG. As to the kind of experiment: in vitro inhibition of tumor cell growth in cultured U87MG human tumor cell line. The format is functional, cell-based, U-87MG ATCC. Summed up:
as §1

≈ marks a conversion by molar mass, not a printed value.

Usually IC50 stands for the point on the concentration scale where inhibition reaches its midpoint. Higher therefore signals weaker potency in that assay. In the case of `CO[C@@]12[C@H](COC(N)=O)C3=C(C(=O)C(C)=C(NCc4ccc(CNC5=C(C)C(=O)C6=C(C5=O)[C@@H](COC(N)=O)[C@@]5(OC)[C@H]7NC7CN65)cc4)C3=O)N1CC1N[C@@H]12` (stereo partly specified), the IC50 in the experiment on A549 [1], with KB [2] and with U-87 MG [3] was more than 1 µg/mL in each case.

Consider `CO[C@@]12[C@H](COC(N)=O)C3=C(C(=O)C(C)=C(Nc4ccc(CCc5ccc(NC6=C(C)C(=O)C7=C(C6=O)[C@@H](COC(N)=O)[C@@]6(OC)[C@H]8NC8CN76)cc5)cc4)C3=O)N1CC1N[C@@H]12` (stereo partly specified), for which the IC50 in the experiment on A549 [1] amounted to 0.095 µg/mL (≈ 0.112 µM); in the experiment on HCT-8 it was 0.11 µg/mL (≈ 0.13 µM); in the experiment with KB [2], 0.215 µg/mL (≈ 0.254 µM); in the experiment on MCF7, 0.21 µg/mL (≈ 0.248 µM); with PC-3, 0.2 µg/mL (≈ 0.236 µM); with U-87 MG [3] it was 0.51 µg/mL (≈ 0.602 µM). This compound returned an IC50 in the experiment on HepG2 of 0.16 µg/mL (≈ 0.189 µM). The compound further showed a Mean IC50 in experiment [4] of 0.2 µg/mL.

With `CO[C@@]12[C@H](COC(N)=O)C3=C(C(=O)C(C)=C(Nc4ccc(Oc5ccc(NC6=C(C)C(=O)C7=C(C6=O)[C@@H](COC(N)=O)[C@@]6(OC)[C@H]8NC8CN76)cc5)cc4)C3=O)N1CC1N[C@@H]12` (stereo partly specified), the IC50 with A549 [1] turned out to be 0.062 µg/mL (≈ 0.0743 µM); in the experiment on HCT-8 it was 0.06 µg/mL (≈ 0.0719 µM); in the experiment with KB [2], 0.064 µg/mL (≈ 0.0767 µM); with MCF7, 0.14 µg/mL (≈ 0.168 µM); in the experiment on PC-3, 0.08 µg/mL (≈ 0.0958 µM); in the experiment with U-87 MG [3], 0.32 µg/mL (≈ 0.383 µM). In the experiment with HepG2, this compound gave an IC50 of 0.05 µg/mL (≈ 0.0599 µM). For the same compound, the Mean IC50 in experiment [4] came out at 0.11 µg/mL.

For the compound `CO[C@@]12[C@H](COC(N)=O)C3=C(C(=O)C(C)=C(Nc4ccccc4)C3=O)N1C[C@@H]1N[C@@H]12`, the IC50 was 0.02 µg/mL (≈ 0.0487 µM) with A549 [5]; 0.004 µg/mL (≈ 0.00975 µM) in the experiment with HCT-8; 0.13 µg/mL (≈ 0.317 µM) in the experiment with KB [6]; 0.06 µg/mL (≈ 0.146 µM) in the experiment with MCF7; 0.11 µg/mL (≈ 0.268 µM) in the experiment with PC-3; 0.26 µg/mL (≈ 0.633 µM) in the experiment with U-87 MG [7]. Also, 0.05 µg/mL (≈ 0.122 µM) corresponded to half-maximal inhibition with HepG2 (IC50). For the same compound, the Mean IC50 in experiment [4] worked out at 0.09 µg/mL.

Regarding `CO[C@@]12[C@H](COC(N)=O)C3=C(C(=O)C(C)=C(N)C3=O)N1C[C@H]1[C@@H]2N1C(=O)CCCCC(=O)N1[C@@H]2CN3C4=C(C(=O)C(N)=C(C)C4=O)[C@H](COC(N)=O)[C@]3(OC)[C@@H]21`, the IC50 with A549 [1] was 0.76 µg/mL (≈ 0.976 µM); with KB [2] it was more than 1 µg/mL; in the experiment with U-87 MG [3], more than 1 µg/mL.

For the compound `CO[C@@]12[C@H](COC(N)=O)C3=C(C(=O)C(C)=C(N)C3=O)N1C[C@H]1[C@@H]2N1C(=O)CCCCCC(=O)N1[C@H]2[C@@H]1CN1C3=C(C(=O)C(N)=C(C)C3=O)[C@@H](COC(N)=O)[C@@]21OC`, the IC50 was 0.68 µg/mL (≈ 0.858 µM) in the experiment with A549 [1], more than 1 µg/mL in the experiment on KB [2] and more than 1 µg/mL with U-87 MG [3].

Regarding `CO[C@@]12[C@H](COC(N)=O)C3=C(C(=O)C(C)=C(N)C3=O)N1C[C@H]1[C@@H]2N1C(=O)CCCC(=O)N1[C@H]2[C@@H]1CN1C3=C(C(=O)C(N)=C(C)C3=O)[C@@H](COC(N)=O)[C@@]21OC`, the IC50 is 0.67 µg/mL (≈ 0.876 µM) in the experiment on A549 [1], more than 1 µg/mL with KB [2] and more than 1 µg/mL in the experiment on U-87 MG [3].

With `CO[C@@]12[C@H](COC(N)=O)C3=C(C(=O)C(C)=C(NCCCOCCCNC4=C(C)C(=O)C5=C(C4=O)[C@@H](COC(N)=O)[C@@]4(OC)[C@H]6NC6CN54)C3=O)N1CC1N[C@@H]12` (stereo partly specified), the IC50 with A549 [1] was more than 10 µg/mL; with KB [2], more than 1 µg/mL; with U-87 MG [3], more than 1 µg/mL.

For the compound `CO[C@@]12[C@H](COC(N)=O)C3=C(C(=O)C(C)=C(NCCCNCCCNC4=C(C)C(=O)C5=C(C4=O)[C@@H](COC(N)=O)[C@@]4(OC)[C@H]6NC6CN54)C3=O)N1CC1N[C@@H]12` (stereo partly specified), the IC50 with A549 [1], in the experiment with KB [2] and with U-87 MG [3] was more than 1 µg/mL in each case.

Regarding `CO[C@@]12[C@H](COC(N)=O)C3=C(C(=O)C(C)=C(NCCOCCNC4=C(C)C(=O)C5=C(C4=O)[C@@H](COC(N)=O)[C@@]4(OC)[C@H]6NC6CN54)C3=O)N1CC1N[C@@H]12` (stereo partly specified), the concentration for half-maximal inhibition (IC50) in the experiment with A549 [1] and in the experiment on U-87 MG [3] was more than 10 µg/mL each time.

`CO[C@@]12[C@H](COC(N)=O)C3=C(C(=O)C(C)=C(NCCNCCNC4=C(C)C(=O)C5=C(C4=O)[C@@H](COC(N)=O)[C@@]4(OC)[C@H]6NC6CN54)C3=O)N1CC1N[C@@H]12` (stereo partly specified): the IC50 is more than 1 µg/mL in the experiment on A549 [1], 0.98 µg/mL (≈ 1.33 µM) in the experiment with KB [2] and more than 1 µg/mL with U-87 MG [3].

With `CO[C@@]12[C@H](COC(N)=O)C3=C(C(=O)C(C)=C(N)C3=O)N1C[C@H]1[C@@H]2N1C(=O)CCC(=O)N1[C@@H]2CN3C4=C(C(=O)C(N)=C(C)C4=O)[C@H](COC(N)=O)[C@]3(OC)[C@@H]21`, the IC50 in the experiment on A549 [1] is 0.67 µg/mL (≈ 0.892 µM); in the experiment with KB [2] it was more than 1 µg/mL; in the experiment with U-87 MG [3], more than 1 µg/mL.

For `COC1=C(C)C(=O)C2=C(C1=O)[C@@H](COC(N)=O)[C@@]1(OC)[C@H]3N[C@H]3CN21` [MITOMYCIN A], the IC50 came to 0.006 µg/mL (≈ 0.0172 µM) in the experiment on A549 [1]; 0.006 µg/mL (≈ 0.0172 µM) in the experiment with HCT-8; 0.008 µg/mL (≈ 0.0229 µM) in the experiment with KB [2]; 0.045 µg/mL (≈ 0.129 µM) in the experiment on MCF7; 0.02 µg/mL (≈ 0.0573 µM) with PC-3; 0.009 µg/mL (≈ 0.0258 µM) with U-87 MG [3]. The compound also registered an IC50 in the experiment with HepG2 of 0.008 µg/mL (≈ 0.0229 µM). For the same compound, in [4], the Mean IC50 worked out at 0.014 µg/mL.

For `CO[C@@]12[C@H](COC(N)=O)C3=C(C(=O)C(C)=C(N)C3=O)N1C[C@@H]1N[C@@H]12` [MITOMYCIN], the IC50 is 0.08 µg/mL (≈ 0.239 µM) in the experiment with A549 [1]; 0.15 µg/mL (≈ 0.449 µM) with HCT-8; 0.1 µg/mL (≈ 0.299 µM) in the experiment on KB [2]; 0.45 µg/mL (≈ 1.35 µM) with MCF7; 1.55 µg/mL (≈ 4.64 µM) in the experiment on PC-3; 0.97 µg/mL (≈ 2.9 µM) in the experiment on U-87 MG [3]. Further, the IC50 in the experiment with HepG2 was determined as 0.36 µg/mL (≈ 1.08 µM). In experiment [4], this compound yielded a Mean IC50 of 0.63 µg/mL.

The record behind these values is ChEMBL document CHEMBL1134630, “Synthesis, DNA cross-linking activity, and cytotoxicity of dimeric mitomycins” (J Med Chem, 2001).
